# Shown are actives, neighbours in structure and some others; about 2% of the full set was active somewhere.
# CaV13 FRET inh – Disruptors of the CACNA1D IQ motif to Ca2+-dependent inactivation inhibitor domain association, primary screening, Förster resonance energy transfer in intact living …. HEK cells, CFP/YFP FRET ICDI-IQ, plate reader, 10 min; percent FRET-ratio fall versus neutral wells. inhibition, % at 12.3 µM. 0.098% of 340,000 active. AID 743397;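 active means mean replicate inhibition of at least 30% and at least 1% of replicates passing that level; inconclusive means only one of the two criteria is met; inactive means neither criterion is met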
# TROY NFkB inh – inhibitors of TROY-dependent NF-kB signaling; 0.98% of 360,000 active; AID 1347056; Q293 LMP1-TROYcd NF-kB luciferase reporter, 4 h; inhibition, % at 10 µM;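 active means compounds whose plate-normalised and pattern-corrected inhibition of the luciferase reporter signal at the single screening dose is 50% or more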
# XiGFP reactiv – activators of X-chromosome reactivation in mouse fibroblasts. XiGFP mouse fibroblasts, % GFP-positive cells imaging, 3 d; cells co-treated with 5-aza-dC sensitizer; scaled so ellipticine positive control = 100%. activation, % at 7.58 µM. 0.055% of 360,000 active. AID 743238;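 active means mean normalized replicate activation at least 10% and every replicate at or above 10%; inconclusive means only one of the two criteria met; inactive means mean below 10% and not all replicates reach 10%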
#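 System: SV40-immortalized XiGFP fibroblast cells, line 68-5-11 / Incubation: 3-day compound exposure, then 15 min fixation at room temperature / Compound: single concentration per compound, delivered by pin transfer / Buffer or medium: DMEM plus 5-aza-dC sensitizer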
# LGR2 inh – inhibitors of bursicon-induced Drosophila LGR2 receptor cAMP signaling; inhibition, % at 9.99 µM; 0.35% of 380,000 active; AID 720647; HEK293 LGR2, CRE-luciferase, bursicon-stimulated, 4 h;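 active means drop in luminescence signal, shown as inhibition above about 50% in the replicate tests, limit read from the data, passing the limit was not always enough; inconclusive means probably only some replicates passing the limit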;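 further: agonist challenge used bursicon conditioned medium at about half maximal strength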
# TWEAK Fn14 block – blocks TWEAK-Fn14 interaction in a reporter cell assay; TWEAK-stimulated Fn14 reporter cells, luciferase luminescence, 8 h; inhibition, % at 10 µM; 2% of 360,000 active; AID 1159606; in the data active means inhibition above about 50%
# Hits are given with their value; n = inactive; u = inconclusive; x = no result given; + = active, no number.
SMILES,CaV13 FRET inh,TROY NFkB inh,XiGFP reactiv,LGR2 inh,TWEAK Fn14 block
COC1(OC)N=C(N)C2(C#N)C(c3ccccc3)NC(C)=CC12C#N (configuration not stated),n,n,x,x,n
O=C(C[C@@H]1CC[C@@H](NC(=O)Nc2ccc(F)cc2)[C@H](CO)O1)NCc1ccccn1,x,x,n,n,x
CCCNC(=O)C[C@H]1CC[C@H]2[C@H](COc3ccc(NC(=O)Cc4ccccc4)cc3C(=O)N2C)O1,x,x,n,n,x
CCCn1c(SCC(=O)Nc2cccc(S(=O)(=O)NC3=NCCCCC3)c2)nc2ccccc2c1=O,n,57.1,n,n,78.0
Cc1cc(C)c(S(=O)(=O)c2ccc(Cl)cc2)c(Cl)n1,n,n,n,n,n
O=C(CSc1cccc[n+]1[O-])NN(c1ccccc1)c1ccccc1,n,n,n,n,82.7
Cc1ccc(C(C#N)c2ccc3c(C(F)(F)F)cc(C(F)(F)F)nc3n2)cc1 (configuration not stated),n,n,x,x,50
C[C@H]1CN([C@@H](C)CO)C(=O)c2cccc(NC(=O)Nc3ccc4c(c3)OCO4)c2O[C@@H]1CN(C)Cc1ccc(Cl)c(Cl)c1,x,x,n,n,x
O=C(O)CSc1cc(NS(=O)(=O)c2ccc(Br)cc2)c2ccccc2c1O,n,n,n,n,98
CCC(C)n1c(=N)c(C#N)cc2c(=O)n3cccc(C)c3nc21 (configuration not stated),+,n,n,x,n
CN1CCc2c(sc(NC(=O)c3cc(Cl)sc3Cl)c2C(N)=O)C1,+,n,n,n,n
CCOC(=O)c1c(-c2ccccc2)csc1NC(=O)CSc1nnc(C)s1,n,n,n,n,78.9
Cc1c(C)c2ccc(OCC(=O)Nc3ccccn3)cc2oc1=O,n,n,n,n,82
Cc1onc(-c2ccccc2Cl)c1C(=O)NNC(=O)c1cccc(F)c1,n,n,n,n,76.3
CCOC(=O)c1ccc(NC(=O)CSc2nc(C)cc(=O)[nH]2)cc1,x,n,x,x,n
O=C(c1ccccc1)C1OC1C(=O)c1ccccc1 (configuration not stated),n,n,n,n,70
O=C(Cn1[nH]c(=O)c2ccccc2c1=O)Nc1cccc(S(=O)(=O)N2CCCCCC2)c1,n,n,n,n,50.7
Nc1c(C(=O)NCC2CCCO2)sc2nc3c(c(-c4ccco4)c12)CC/C3=C\c1ccco1 (configuration not stated),n,n,n,x,88.9
O=C1C(=Cc2ccccc2[N+](=O)[O-])Cc2ccccc21,n,n,n,n,95
Oc1ccc(C[C@H]2CN([C@@H](Cc3ccc(O)cc3)CN3CCC[C@@H]3CN3C(=S)NC[C@@H]3Cc3ccccc3)C(=S)N2CCc2ccccc2)cc1,n,n,n,n,n
COCC(C)OC(=O)c1c(N)n(CC(C)C)c2nc3ccccc3nc12 (configuration not stated),n,58,x,x,n
CCc1nc2ccccc2c(C(=O)OCC(=O)Nc2cccc(S(=O)(=O)NC3=NCCCCC3)c2)c1C,n,59.9,n,n,80.5
COc1ccccc1-c1ccc([C@H]2[C@@H](CO)N(C(=O)NC3CCCC3)[C@H]2C#N)cc1,x,x,n,n,x
CCCCCCc1cc2cc(C(=O)Nc3ccccc3)c(=O)oc2cc1O,n,50,x,n,69
COc1ccc(-n2c(C)cc(C(=O)COc3ccc(C)nc3[N+](=O)[O-])c2C)cc1,n,58,n,n,n
SMILES,CaV13 FRET inh,TROY NFkB inh,XiGFP reactiv,LGR2 inh,TWEAK Fn14 block
C[C@H](NC(=O)C[C@@H]1C[C@@H]2c3cc(NC(=O)CC4CC4)ccc3O[C@@H]2[C@@H](CO)O1)c1ccccc1,x,x,n,n,x
COc1cccc(S(=O)(=O)Nc2ccc3c(c2)OC[C@H](C)NC[C@H](C)[C@H](OC)CN(C)C3=O)c1,x,x,n,n,x
O=C(O)c1cccc(NC2=C(Cl)C(=O)c3ccccc3C2=O)c1,n,n,n,n,59.6
C[C@@H]1CN([C@@H](C)CO)C(=O)Cc2cc(NC(=O)Cc3ccccc3)ccc2O[C@H]1CN(C)S(=O)(=O)c1ccccc1,x,x,n,n,x
COCC(=O)N(C)C[C@@H]1Oc2cc(C#CC(C)(C)O)ccc2S(=O)(=O)N([C@@H](C)CO)C[C@@H]1C,x,x,n,n,x
CN(C)CCCNC(=O)C[C@H]1C=C[C@H](NS(=O)(=O)c2ccc(F)cc2)[C@H](CO)O1,x,x,n,n,x
O=C(c1ccc(S(=O)(=O)Cc2cc(F)ccc2F)c([N+](=O)[O-])c1)N1CCCCC1,n,n,n,n,62.0
Cc1cc(C)nc(/N=C(\NC(=O)C(C)(C)C)Nc2ccccc2)n1,n,n,n,x,n
O=S(=O)(c1cccc(NC(=S)N2CCN(c3ccc(F)cc3)CC2)c1)C(F)F,n,n,n,n,n
Cc1cc(C)n(-c2ccc(C(=O)Nc3ccc(S(=O)(=O)N(C)C)cc3)cc2)n1,n,n,n,n,n
Cc1ccc(S(=O)(=O)Nc2ccc3c(c2)C(=O)N([C@H](C)CO)C[C@H](C)[C@H](CN(C)CC2CCCCC2)OCCCC[C@H](C)O3)cc1,x,x,n,n,x
CC(=O)Oc1ccc(/C=C2/CCc3ccccc3C2=O)cc1,n,61,n,55,88
CCOC(=O)CSc1nc2cc3c(cc2cc1C#N)OCO3,n,n,x,x,n
O=C(/C=C\Nc1cccc(F)c1)c1ccc2c(c1)OCO2,n,n,x,x,81
O=C(Cn1cnc2ccccc2c1=O)c1ccccc1,n,n,x,x,n
C[C@@H]1CN([C@H](C)CO)C(=O)c2cccc(NC(=O)Nc3cccc4ccccc34)c2O[C@@H]1CN(C)S(=O)(=O)c1cn(C)cn1,x,x,n,n,x
O=C(N[C@H]1CC[C@H](CCNC(=O)C2CCCCC2)O[C@@H]1CO)c1ccncc1,x,x,n,n,x
O=C(Nc1ccc(NC(=O)C2CC2)nc1)c1ccccn1,n,n,x,x,61.5
COc1ccc(OC)c2sc(N(CCCN(C)C)C(=O)CCS(=O)(=O)c3ccccc3)nc12,n,n,n,n,53
O=C(C[C@@H]1CC[C@H](NC(=O)CCN2CCCCC2)[C@@H](CO)O1)Nc1ccc(-c2ccccc2)cc1,x,x,n,n,x
CCCN1C[C@@H](C)[C@@H](OC)CN(C)C(=O)c2cc(NC(=O)c3ccc(F)cc3)ccc2OC[C@@H]1C,x,x,n,n,x
Oc1ccc(-c2csc(-c3cccnc3)n2)c(O)c1,n,n,n,u,54
CO[C@@H]1CN(C)C(=O)c2cc(NS(C)(=O)=O)ccc2OC[C@@H](C)N(C(=O)C2CCCCC2)C[C@@H]1C,x,x,n,n,x
Clc1ccc(OCc2nc(-c3ccccn3)no2)c(Br)c1,n,n,n,69,67
CCOC(=O)c1sc(N(Cc2ccccc2)C(=O)COC(=O)c2ccc(O)cc2)nc1C,n,n,n,n,71
SMILES,CaV13 FRET inh,TROY NFkB inh,XiGFP reactiv,LGR2 inh,TWEAK Fn14 block
COc1ccc(S(=O)(=O)N(C)C)cc1NC(=O)CCNC(=O)c1ccco1,n,n,n,n,n
c1ccc(Nc2ccnc(Nc3ccccc3)n2)cc1,n,n,n,n,55
CN1CCN(/N=C/c2ccc(N(C)c3ccccc3)cc2)CC1,n,n,n,n,n
O=C1/C(=C\c2cc([N+](=O)[O-])ccc2O)SC(=S)N1Cc1ccc(Cl)cc1,n,53,n,n,72
CN(C)/C=N/C(=S)Nc1ccccc1F,x,x,x,x,74
Cn1cccc1C(=O)NC(=O)COC(=O)C12CC3CC(CC(O)(C3)C1)C2,x,79,x,n,n
O=[N+]([O-])c1ccc(CN2CCN(c3nc4ccccc4s3)CC2)cc1,n,n,n,n,n

# Screening results: PubChem BioAssay, several laboratories
